Laboratory results from ChEMBL document CHEMBL5653631, “A Potent and Selective ULK1 Inhibitor Suppresses Autophagy and Sensitizes Cancer Cells to Nutrient Stress” (iScience, 2018).
Each block holds one molecule with its values, some of them ahead of it.

Experiments:
[1] = target: T1, Mitogen-activated protein kinase kinase kinase 7 (Homo sapiens) (UniProt O43318); assay: Inhibition of human recombinant TAK1 at 500 nM in presence of ATP by radiometric assay relative to control
T1 sequence (whole entry): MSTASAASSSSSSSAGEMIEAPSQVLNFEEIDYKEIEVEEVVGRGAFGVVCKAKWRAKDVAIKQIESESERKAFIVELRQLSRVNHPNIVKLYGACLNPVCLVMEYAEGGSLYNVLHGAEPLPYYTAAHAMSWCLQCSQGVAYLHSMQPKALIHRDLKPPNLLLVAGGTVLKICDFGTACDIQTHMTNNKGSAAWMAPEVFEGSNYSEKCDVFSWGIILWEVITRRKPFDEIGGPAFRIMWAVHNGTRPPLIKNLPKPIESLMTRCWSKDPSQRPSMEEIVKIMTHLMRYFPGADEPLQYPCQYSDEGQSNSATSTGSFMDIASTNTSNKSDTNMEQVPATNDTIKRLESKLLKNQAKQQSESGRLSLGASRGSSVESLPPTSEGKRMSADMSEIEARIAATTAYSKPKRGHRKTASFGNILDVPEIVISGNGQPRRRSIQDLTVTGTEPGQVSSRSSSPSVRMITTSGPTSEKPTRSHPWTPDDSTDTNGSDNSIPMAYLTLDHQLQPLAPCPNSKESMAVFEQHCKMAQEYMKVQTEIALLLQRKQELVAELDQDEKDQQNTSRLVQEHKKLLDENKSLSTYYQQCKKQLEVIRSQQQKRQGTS

[2] = target: Calcium/calmodulin-dependent protein kinase type 1D (Homo sapiens) (UniProt Q8IU85); assay: Inhibition of human recombinant CaMK1d at 500 nM in presence of ATP by radiometric assay relative to control
Calcium/calmodulin-dependent protein kinase type 1D (Homo sapiens), sequence (Q8IU85 whole entry, looked up): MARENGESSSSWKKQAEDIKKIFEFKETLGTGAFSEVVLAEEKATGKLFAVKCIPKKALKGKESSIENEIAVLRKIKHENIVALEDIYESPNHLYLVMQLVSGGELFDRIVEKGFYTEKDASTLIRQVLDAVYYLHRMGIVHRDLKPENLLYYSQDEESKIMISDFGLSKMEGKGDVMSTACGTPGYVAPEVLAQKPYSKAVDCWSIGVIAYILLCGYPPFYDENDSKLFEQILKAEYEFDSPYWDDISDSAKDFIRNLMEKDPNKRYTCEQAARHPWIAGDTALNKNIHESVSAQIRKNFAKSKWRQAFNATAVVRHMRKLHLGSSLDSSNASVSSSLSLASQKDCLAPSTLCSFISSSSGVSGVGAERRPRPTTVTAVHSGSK

[3] = target: Tyrosine-protein kinase CSK (Homo sapiens) (UniProt P41240); assay: Inhibition of human recombinant CSK at 500 nM related to control ULK1
[4] = target: Mitogen-activated protein kinase kinase kinase kinase 4 (Homo sapiens) (UniProt O95819); assay: Inhibition of human recombinant HGK at 500 nM related to control ULK1
[5] = target: Protein kinase C beta type (Homo sapiens) (UniProt P05771); assay: Inhibition of human recombinant PKCb at 500 nM in presence of ATP by radiometric assay relative to control
[6] = target: Serine/threonine-protein kinase Nek4 (Homo sapiens) (UniProt P51957); assay: Inhibition of human recombinant NEK4 at 500 nM related to control ULK1
[7] = target: T2, Serine/threonine-protein kinase tousled-like 1 (Homo sapiens) (UniProt Q9UKI8); assay: Inhibition of human recombinant TLK1 at 500 nM in presence of ATP by radiometric assay relative to control
T2 sequence (whole entry): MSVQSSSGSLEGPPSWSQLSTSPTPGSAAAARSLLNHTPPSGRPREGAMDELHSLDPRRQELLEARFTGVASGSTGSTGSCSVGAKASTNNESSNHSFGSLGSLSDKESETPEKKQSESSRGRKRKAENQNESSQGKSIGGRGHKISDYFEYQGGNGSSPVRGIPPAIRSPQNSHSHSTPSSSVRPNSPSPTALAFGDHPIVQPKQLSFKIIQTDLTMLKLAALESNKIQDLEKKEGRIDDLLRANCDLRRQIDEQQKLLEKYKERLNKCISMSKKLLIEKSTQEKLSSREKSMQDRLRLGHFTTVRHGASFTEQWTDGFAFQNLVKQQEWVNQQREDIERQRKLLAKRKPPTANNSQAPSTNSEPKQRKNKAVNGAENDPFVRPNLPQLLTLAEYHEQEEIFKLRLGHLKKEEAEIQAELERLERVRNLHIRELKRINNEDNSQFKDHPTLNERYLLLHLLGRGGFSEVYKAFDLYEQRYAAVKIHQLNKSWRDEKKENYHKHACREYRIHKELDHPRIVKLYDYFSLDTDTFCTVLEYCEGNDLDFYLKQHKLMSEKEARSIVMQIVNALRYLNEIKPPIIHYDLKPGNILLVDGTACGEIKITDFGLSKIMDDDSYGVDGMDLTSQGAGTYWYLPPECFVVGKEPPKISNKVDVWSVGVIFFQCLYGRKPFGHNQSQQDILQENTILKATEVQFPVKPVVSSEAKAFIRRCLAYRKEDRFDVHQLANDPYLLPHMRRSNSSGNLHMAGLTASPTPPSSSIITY

[8] = target: Tyrosine-protein kinase Fes/Fps (Homo sapiens) (UniProt P07332); assay: Inhibition of human recombinant FES at 40 nM related to control ULK1
Tyrosine-protein kinase Fes/Fps (Homo sapiens), sequence (P07332 whole entry): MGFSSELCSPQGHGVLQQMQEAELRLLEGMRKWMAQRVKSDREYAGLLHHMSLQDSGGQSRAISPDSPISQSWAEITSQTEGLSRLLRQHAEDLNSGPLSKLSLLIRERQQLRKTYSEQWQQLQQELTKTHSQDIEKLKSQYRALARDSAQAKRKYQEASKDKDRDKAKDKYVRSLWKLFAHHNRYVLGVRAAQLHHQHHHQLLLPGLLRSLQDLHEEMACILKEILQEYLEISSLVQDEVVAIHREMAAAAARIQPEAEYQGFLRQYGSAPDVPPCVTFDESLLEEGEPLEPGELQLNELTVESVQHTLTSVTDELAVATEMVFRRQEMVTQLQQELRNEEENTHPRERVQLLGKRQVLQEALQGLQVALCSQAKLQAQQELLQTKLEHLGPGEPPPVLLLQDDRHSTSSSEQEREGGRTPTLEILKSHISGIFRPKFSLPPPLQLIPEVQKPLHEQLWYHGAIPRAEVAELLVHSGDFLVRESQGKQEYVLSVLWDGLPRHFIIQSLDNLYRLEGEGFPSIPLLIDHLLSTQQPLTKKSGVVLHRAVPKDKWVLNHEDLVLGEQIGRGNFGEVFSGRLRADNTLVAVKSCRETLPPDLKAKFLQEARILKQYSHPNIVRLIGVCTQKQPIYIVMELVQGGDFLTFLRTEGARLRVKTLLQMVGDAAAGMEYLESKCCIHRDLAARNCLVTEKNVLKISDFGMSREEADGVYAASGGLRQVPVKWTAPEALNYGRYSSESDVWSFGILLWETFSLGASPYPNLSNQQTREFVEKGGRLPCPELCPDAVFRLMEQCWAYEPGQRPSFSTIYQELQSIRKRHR

[9] = target: 5'-AMP-activated protein kinase catalytic subunit alpha-1 (Homo sapiens) (UniProt Q13131); assay: Inhibition of human recombinant AMPKa1 at 40 nM related to control ULK1
Summary of the method: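 Radiometric activity assays in a panel of 327 human recombinant kinases, each run in duplicate at one inhibitor concentration. Activity remaining is expressed as percent of vehicle control, and percent inhibition is calculated as 100% minus percent activity remaining.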

[10] = target: Glycogen synthase kinase-3 beta (Homo sapiens) (UniProt P49841); assay: Inhibition of human recombinant GSK3B at 15 nM related to control ULK1
Glycogen synthase kinase-3 beta (Homo sapiens), sequence (P49841 whole entry, looked up): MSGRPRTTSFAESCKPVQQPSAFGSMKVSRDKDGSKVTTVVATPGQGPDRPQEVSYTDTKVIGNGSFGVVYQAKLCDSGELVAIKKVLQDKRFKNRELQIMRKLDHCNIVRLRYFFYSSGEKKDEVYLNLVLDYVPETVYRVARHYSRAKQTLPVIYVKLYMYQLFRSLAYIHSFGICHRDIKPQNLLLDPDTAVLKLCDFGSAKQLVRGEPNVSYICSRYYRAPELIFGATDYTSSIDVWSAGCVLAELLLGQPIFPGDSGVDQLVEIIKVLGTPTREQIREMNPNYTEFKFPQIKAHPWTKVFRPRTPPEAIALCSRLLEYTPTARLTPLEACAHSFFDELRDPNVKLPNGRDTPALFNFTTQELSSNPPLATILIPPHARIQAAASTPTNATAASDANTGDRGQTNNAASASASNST

[11] = target: Serine/threonine-protein kinase tousled-like 2 (Homo sapiens) (UniProt Q86UE8); assay: Inhibition of human recombinant TLK2 at 15 nM related to control ULK1
[12] = target: Calcium/calmodulin-dependent protein kinase type 1D (Homo sapiens) (UniProt Q8IU85); assay: Inhibition of human recombinant CaMK1d at 15 nM related to control ULK1
[13] = target: Leucine-rich repeat serine/threonine-protein kinase 2 (Homo sapiens) (UniProt Q5S007); assay: Inhibition of human recombinant LRRK2 at 15 nM in presence of ATP by radiometric assay relative to control
[14] = target: Serine/threonine-protein kinase WNK3 (Homo sapiens) (UniProt Q9BYP7); assay: Inhibition of human recombinant Wnk3 at 15 nM related to control ULK1
Serine/threonine-protein kinase WNK3 (Homo sapiens), sequence (Q9BYP7 whole entry): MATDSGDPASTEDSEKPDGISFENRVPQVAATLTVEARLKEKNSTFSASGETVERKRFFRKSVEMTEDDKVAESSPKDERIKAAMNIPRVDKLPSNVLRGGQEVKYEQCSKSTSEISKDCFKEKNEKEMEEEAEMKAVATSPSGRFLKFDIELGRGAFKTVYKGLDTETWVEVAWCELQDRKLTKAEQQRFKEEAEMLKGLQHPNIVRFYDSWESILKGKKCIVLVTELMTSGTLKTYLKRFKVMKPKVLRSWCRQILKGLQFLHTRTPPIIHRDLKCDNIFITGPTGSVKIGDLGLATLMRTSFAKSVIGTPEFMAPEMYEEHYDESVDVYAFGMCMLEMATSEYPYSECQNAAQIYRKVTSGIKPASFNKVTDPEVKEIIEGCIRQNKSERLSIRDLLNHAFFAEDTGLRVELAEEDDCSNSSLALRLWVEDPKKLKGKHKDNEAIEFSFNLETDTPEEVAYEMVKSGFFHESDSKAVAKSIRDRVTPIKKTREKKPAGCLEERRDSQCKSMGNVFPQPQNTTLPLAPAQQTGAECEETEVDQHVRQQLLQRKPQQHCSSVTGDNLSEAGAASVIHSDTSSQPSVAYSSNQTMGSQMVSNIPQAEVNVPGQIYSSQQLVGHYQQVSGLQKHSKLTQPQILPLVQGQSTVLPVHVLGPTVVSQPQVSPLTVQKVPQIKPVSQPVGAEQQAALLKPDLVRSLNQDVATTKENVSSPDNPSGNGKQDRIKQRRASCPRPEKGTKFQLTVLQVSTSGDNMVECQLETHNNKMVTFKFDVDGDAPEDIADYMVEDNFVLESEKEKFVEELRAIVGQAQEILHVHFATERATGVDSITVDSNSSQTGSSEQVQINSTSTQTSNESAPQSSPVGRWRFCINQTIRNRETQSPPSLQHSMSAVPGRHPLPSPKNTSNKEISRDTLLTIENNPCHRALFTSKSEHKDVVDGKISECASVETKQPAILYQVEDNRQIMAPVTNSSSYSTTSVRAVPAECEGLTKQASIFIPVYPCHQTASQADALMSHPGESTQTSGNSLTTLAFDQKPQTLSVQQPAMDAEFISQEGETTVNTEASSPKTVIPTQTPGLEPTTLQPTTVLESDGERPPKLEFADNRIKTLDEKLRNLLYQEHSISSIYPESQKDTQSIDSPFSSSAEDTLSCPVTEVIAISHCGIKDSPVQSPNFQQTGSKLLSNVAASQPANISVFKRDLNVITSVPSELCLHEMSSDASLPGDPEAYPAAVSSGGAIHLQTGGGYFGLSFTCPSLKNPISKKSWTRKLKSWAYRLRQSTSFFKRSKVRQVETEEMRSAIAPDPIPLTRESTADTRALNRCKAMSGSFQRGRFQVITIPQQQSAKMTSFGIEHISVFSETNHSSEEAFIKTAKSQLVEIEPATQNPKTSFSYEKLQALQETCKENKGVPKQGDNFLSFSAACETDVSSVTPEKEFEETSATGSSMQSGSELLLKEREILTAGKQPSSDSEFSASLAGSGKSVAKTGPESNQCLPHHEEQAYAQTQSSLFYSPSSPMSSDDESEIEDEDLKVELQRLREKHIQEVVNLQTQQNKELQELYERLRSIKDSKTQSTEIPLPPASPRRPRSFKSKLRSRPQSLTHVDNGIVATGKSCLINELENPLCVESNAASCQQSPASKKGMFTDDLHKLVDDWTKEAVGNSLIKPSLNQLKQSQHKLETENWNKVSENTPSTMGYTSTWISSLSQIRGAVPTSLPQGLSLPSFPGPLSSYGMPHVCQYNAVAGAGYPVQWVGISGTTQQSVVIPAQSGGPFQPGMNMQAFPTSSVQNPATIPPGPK

[15] = target: Fibroblast growth factor receptor 1 (Homo sapiens) (UniProt P11362); assay: Inhibition of human recombinant FGFR1 at 15 nM related to control ULK1
[16] = target: Receptor tyrosine-protein kinase erbB-4 (Homo sapiens) (UniProt Q15303); assay: Inhibition of human recombinant ErbB4 at 15 nM related to control ULK1
Receptor tyrosine-protein kinase erbB-4 (Homo sapiens), sequence (Q15303 whole entry): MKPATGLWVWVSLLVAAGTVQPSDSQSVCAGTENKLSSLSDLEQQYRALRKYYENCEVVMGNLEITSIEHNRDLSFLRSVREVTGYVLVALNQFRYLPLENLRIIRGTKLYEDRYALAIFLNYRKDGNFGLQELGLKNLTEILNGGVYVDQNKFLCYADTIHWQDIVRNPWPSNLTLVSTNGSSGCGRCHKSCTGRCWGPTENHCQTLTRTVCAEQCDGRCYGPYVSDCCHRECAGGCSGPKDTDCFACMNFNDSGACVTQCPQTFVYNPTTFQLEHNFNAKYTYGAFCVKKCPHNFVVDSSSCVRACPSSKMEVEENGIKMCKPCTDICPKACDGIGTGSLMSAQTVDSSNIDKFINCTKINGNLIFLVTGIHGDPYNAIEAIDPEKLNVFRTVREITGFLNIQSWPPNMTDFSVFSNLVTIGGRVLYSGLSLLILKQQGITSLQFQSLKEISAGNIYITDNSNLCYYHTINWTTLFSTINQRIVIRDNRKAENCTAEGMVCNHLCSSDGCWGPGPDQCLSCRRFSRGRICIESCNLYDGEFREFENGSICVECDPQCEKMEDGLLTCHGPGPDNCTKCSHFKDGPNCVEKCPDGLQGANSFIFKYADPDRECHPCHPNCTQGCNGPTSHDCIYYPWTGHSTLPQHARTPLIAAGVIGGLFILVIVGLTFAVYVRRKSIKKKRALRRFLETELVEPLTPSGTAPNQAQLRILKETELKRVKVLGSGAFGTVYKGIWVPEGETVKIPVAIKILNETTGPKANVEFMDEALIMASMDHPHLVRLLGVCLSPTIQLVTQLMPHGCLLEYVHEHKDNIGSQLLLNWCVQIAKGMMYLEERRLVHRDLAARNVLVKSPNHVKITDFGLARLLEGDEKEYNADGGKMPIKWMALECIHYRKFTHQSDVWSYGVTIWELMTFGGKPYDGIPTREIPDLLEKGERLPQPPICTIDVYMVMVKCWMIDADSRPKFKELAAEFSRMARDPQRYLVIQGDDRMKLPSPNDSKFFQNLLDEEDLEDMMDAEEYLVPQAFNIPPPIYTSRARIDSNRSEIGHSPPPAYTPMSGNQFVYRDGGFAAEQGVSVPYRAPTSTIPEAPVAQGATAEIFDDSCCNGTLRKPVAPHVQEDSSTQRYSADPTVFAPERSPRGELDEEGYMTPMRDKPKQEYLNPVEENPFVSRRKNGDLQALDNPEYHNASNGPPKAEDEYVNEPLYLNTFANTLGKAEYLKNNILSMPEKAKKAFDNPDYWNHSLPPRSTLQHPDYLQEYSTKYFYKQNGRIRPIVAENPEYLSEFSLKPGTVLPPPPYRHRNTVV

[17] = target: Calcium/calmodulin-dependent protein kinase type II subunit gamma (Homo sapiens) (UniProt Q13555); assay: Inhibition of human recombinant CaMK2g at 15 nM related to control ULK1
[18] = target: PAS domain-containing serine/threonine-protein kinase (Homo sapiens) (UniProt Q96RG2); assay: Inhibition of human recombinant PASK at 15 nM in presence of ATP by radiometric assay relative to control
[19] = target: Cyclin-dependent kinase 6 (Homo sapiens) (UniProt Q00534); assay: Inhibition of human recombinant CDK6 at 15 nM related to control ULK1
Cyclin-dependent kinase 6 (Homo sapiens), sequence (Q00534 whole entry): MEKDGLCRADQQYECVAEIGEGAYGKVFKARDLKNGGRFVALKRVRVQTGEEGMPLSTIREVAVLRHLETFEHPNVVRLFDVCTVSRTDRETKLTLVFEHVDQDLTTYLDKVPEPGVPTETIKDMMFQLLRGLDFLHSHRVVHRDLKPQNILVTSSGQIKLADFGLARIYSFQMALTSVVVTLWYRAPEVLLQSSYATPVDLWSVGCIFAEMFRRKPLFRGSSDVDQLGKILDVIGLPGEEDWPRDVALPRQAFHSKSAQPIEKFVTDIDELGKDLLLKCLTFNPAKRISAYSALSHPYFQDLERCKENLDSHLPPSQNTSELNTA

[20] = target: Calcium/calmodulin-dependent protein kinase kinase 2 (Homo sapiens) (UniProt Q96RR4); assay: Inhibition of human recombinant CaMKK2 at 15 nM in presence of ATP by radiometric assay relative to control

inhibition [1]: 2%
inhibition [2]: 5%
fold change (FC) [3]: 0.03
fold change (FC) [4]: 0
inhibition [5]: 7%
fold change (FC) [6]: 0.31
inhibition [7]: 0%
Compound: CNC(=O)c1ccccc1Oc1nc(Nc2cc(OC)c(OC)c(OC)c2)ncc1Br

fold change (FC) [8]: 0.21
fold change (FC) [9]: 0.11
Compound: O=C(N[C@@H](C1CC1)C(F)(F)F)c1cc(-c2cnn3cc(-c4ccc(F)cc4)cnc23)cs1

fold change (FC) [10]: 0.13
fold change (FC) [11]: 0.03
fold change (FC) [12]: 0
inhibition [13]: 3%
fold change (FC) [14]: 0
fold change (FC) [15]: 0
fold change (FC) [16]: 0
fold change (FC) [17]: 0.25
inhibition [18]: 0%
fold change (FC) [19]: 0.09
inhibition [20]: 1%
Compound: CC(C)[C@H](NC(=O)c1cc(-c2cnn3cc(-c4ccc(OCCN5CCCCC5)cc4)cnc23)cs1)C(F)(F)F
